Experimental data published in ChEMBL document CHEMBL1130024, “Synthesis and structure-activity relationships of 17beta-substituted 14beta-hydroxysteroid 3-(alpha-L-rhamnopyranoside)s: steroids that bind to the digitalis receptor” (J Med Chem, 1997).

Test system: not listed separately; call rule not given here
Assay: Concentration that inhibits binding of [3H]ouabain against Digitalis receptor in dog heart microsomes; Not active at a concentration > 100 uM
Set-up: species or system Canis lupus familiaris, Microsome
In the case of `C[C@@H]1O[C@@H](O[C@H]2CC[C@@]3(C)[C@H](CC[C@@H]4[C@@H]3CC[C@]3(C)[C@@H]5CC[C@]43OC(=O)C5)C2)[C@H](O)[C@H](O)[C@H]1O`, the IC50 is reported as “Not Active”.

Molecular target: Sodium/potassium-transporting ATPase subunit alpha-1 (Canis lupus familiaris, UniProt P50997)
Assay: Inhibition of [3H]ouabain binding to Digitalis receptor in dog heart microsomes
Outline: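 Radioligand competition assay in dog heart muscle microsomes (membrane preparation), measuring [³H]ouabain binding with the test steroids present. Steroids were added in ethanol.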
For `C[C@@H]1O[C@@H](O[C@H]2CC[C@@]3(C)[C@H](CC[C@@H]4[C@@H]3CC[C@]3(C)[C@@H]5CC[C@]43OC5)C2)[C@H](O)[C@H](O)[C@H]1O`, the IC50 was 2200 nM.
Molecule `C[C@@H]1O[C@@H](O[C@H]2CC[C@@]3(C)[C@H](CC[C@@H]4[C@@H]3CC[C@]3(C)[C@H](C(O)C[N+](=O)[O-])CC[C@]43O)C2)[C@H](O)[C@H](O)[C@H]1O` (some centres not stated) has an IC50 of 4730 nM.
Molecule `C[C@@H]1O[C@@H](O[C@H]2CC[C@@]3(C)[C@H](CC[C@@H]4[C@@H]3CC[C@]3(C)[C@@H](C(O)CN)CC[C@]43O)C2)[C@H](O)[C@H](O)[C@H]1O` (some centres not stated) has an IC50 of 3220 nM.
`CC1OC(O[C@H]2CC[C@@]3(C)[C@H](CC[C@@H]4[C@@H]3CC[C@]3(C)[C@@H](CCN)CC[C@]43O)C2)C(O)C(O)C1O` (some centres not stated) gave an IC50 of 1890 nM.
`C[C@@H]1O[C@@H](O[C@H]2CC[C@@]3(C)[C@H](CC[C@@H]4[C@@H]3CC[C@]3(C)[C@@H](CCO)CC[C@]43O)C2)[C@H](O)[C@H](O)[C@H]1O` gave an IC50 of 660 nM.
Work on `C[C@H]1O[C@@H](O[C@H]2[C@@H](O)C[C@H](O[C@H]3[C@@H](O)C[C@H](O[C@H]4CC[C@@]5(C)[C@H](CC[C@@H]6[C@@H]5CC[C@]5(C)[C@@H](C7=CC(=O)OC7)CC[C@]65O)C4)O[C@@H]3C)O[C@@H]2C)C[C@H](O)[C@@H]1O` [DIGITOXIN] yielded an IC50 of 8 nM.
`COC(C[N+](=O)[O-])[C@H]1CC[C@]2(O)[C@@H]3CC[C@@H]4C[C@@H](O[C@@H]5O[C@@H](C)[C@H](O)[C@@H](O)[C@H]5O)CC[C@]4(C)[C@H]3CC[C@]12C` (some centres not stated) gave an IC50 of 30 nM.
Work on `C[C@@H]1O[C@@H](O[C@H]2CC[C@@]3(C)[C@H](CC[C@@H]4[C@@H]3CC[C@]3(C)[C@@H](/C=C/C(=O)O)CC[C@]43O)C2)[C@H](O)[C@H](O)[C@H]1O` yielded an IC50 of 13 nM.
Work on `C[C@@H]1O[C@@H](O[C@H]2CC[C@@]3(C)[C@H](CC[C@@H]4[C@@H]3CC[C@]3(C)[C@@H](CCC(=O)O)CC[C@]43O)C2)[C@H](O)[C@H](O)[C@H]1O` yielded an IC50 of 230 nM.
`C[C@@H]1O[C@@H](O[C@H]2CC[C@@]3(C)[C@H](CC[C@@H]4[C@@H]3CC[C@]3(C)[C@@H](/C=C/[N+](=O)[O-])CC[C@]43O)C2)[C@H](O)[C@H](O)[C@H]1O` gave an IC50 of 8.3 nM.
Work on `C[C@@H]1O[C@@H](O[C@H]2CC[C@@]3(C)[C@H](CC[C@@H]4[C@@H]3CC[C@]3(C)[C@@H](CC[N+](=O)[O-])CC[C@]43O)C2)[C@H](O)[C@H](O)[C@H]1O` yielded an IC50 of 45.5 nM.
